High-throughput results (PubChem)
Autophagy HCS = autophagy modulators in MEF cells, primary screen, imaging, high-content, MEF GFP-LC3. MEF GFP-LC3 puncta imaging; test concentration mostly 10 µM. calls only at 10 µM (by protocol). 190,000 compounds, 0.98% hits. AID 463193, 2010;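 active = percentage of spot-positive cells more than 3 SD above its plate mean, without a fluorescence outlier flag or 80% toxicity; inconclusive = no clear call, values can overlap the other calls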
b-catenin transl = modulators of beta-catenin nuclear translocation, primary screen, imaging, HeLa cells, immunofluorescence, high-content | nuclear translocation activity, % at 5 µM | 190,000 compounds, 0.3% hits | AID 1665, 2009;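 active = nuclear translocation activity above 50% at 5 µM, with a well cell count of 50 or more; inconclusive = wells under 50 cells across six images, flagged as toxic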;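 note: per-cell ratio of nuclear to cytoplasmic median beta-catenin stain intensity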
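Test system: human HeLa cells, native beta-catenin. Compound dosing: 5 µM primary single dose, 0.1% DMSO, 0.02–20 µM confirmation series. Incubation: compound exposure 24 h at 37°C. Detection: beta-catenin immunostaining with DAPI counterstain, 20x imaging, 6 fields/well. Read-out basis: Nuclear/cytoplasmic beta-catenin signal ratio, % activation.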
Ins promoter up = insulin promoter activators in MIN6 cells, imaging, high-content screening, mouse beta cells; AID 1625, 2009; z-score at 5 µM; MIN6 insulin promoter-GFP reporter; stronger effect = higher value; 190,000 compounds, 0.3% hits;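 active = z-score above 3 at 5 µM with at least 500 cells counted in the well; inconclusive = wells under 500 cells, flagged as cytotoxic or low count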
Dynein cargo inh = inhibitors of GR-EGFP nuclear translocation, primary screen, dynein cargo transport inhibitor project, imaging, high-content, 3617.4 mouse cells. z-score, hits read low. test concentration mostly 20 µM; stimulated with dexamethasone, 1 µM; stronger effect = lower value. 220,000 compounds, 0.47% hits;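 active = plate z-score of nuclear minus cytoplasmic receptor signal below a set negative limit, without overly bright fluorescence or cell loss, cut at about -3.5 in these data, passing the limit was not always enough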;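 note: z-score of nuclear minus cytoplasmic ring GR-EGFP intensity difference per well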
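medium = tetracycline-free induction medium containing charcoal-stripped FBS | probe or stimulus = dexamethasone, 1.0 µM final | timing = 48 h induction, then 1 h compound, then 30 min agonist, 37 °C | detection = automated 10x imaging of fixed Hoechst-stained cells | read-out basis = nuclear versus cytoplasmic GR-EGFP signal, averaged per well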
MT stabilizer = microtubule stabilizers in HeLa cells, primary screen, imaging, high-content imaging; % tubulin-high responders, % at 10 µM; 200,000 compounds, 0.83% hits; AID 2205, 2009; HeLa tubulin immunostaining HCS, 24 h; share of cells brighter than vehicle mean+2SD;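 active = plate Z-score above 3 for both tubulin-high and condensed-nucleus cell shares, with cell loss under 80%, at 10 µM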;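 note: anti alpha tubulin signal scored within the nucleus-defined area of each cell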
Dynein inh conf = dynein cargo transport inhibitors, GR-EGFP translocation, confirmation, imaging, high-content imaging, GR-EGFP cells; shares compounds with Dynein cargo inh; 3617.4 GR-EGFP nuclear translocation imaging, dexamethasone-induced; calls only at 20 µM; 1,000 compounds, 69% hits; AID 463116, 2010;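 active = inhibition of receptor movement into the nucleus at or above a set limit in both runs, with normal cell brightness and cell count; inconclusive = limit reached in only one run, brightness and count normal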;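 note: dexamethasone at 1 µM final in well for 30 min; nuclear minus cytoplasmic GR-EGFP mean intensity difference in channel 2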
Numbers stand for hits; 0 = inactive; ? = inconclusive; - = not tested or not shown; + = active, no number. Compounds with a hit are over-represented: about 2.3% of the library has one in this group of screens.

SMILES	Autophagy HCS	b-catenin transl	Ins promoter up	Dynein cargo inh	MT stabilizer	Dynein inh conf
N#C/C(=C/c1ccc(N2CCCCC2)o1)C(=O)Nc1ccc(Cl)cc1	+	0	-	0	0	0
COc1ccc(N/C(=N/c2nc(C)cc(C)n2)NC(=O)c2ccccc2)cc1	-	0	0	0	-	-
CCCNC(=O)NS(=O)(=O)c1ccc(Cl)cc1	0	0	-	0	0	-
CCOc1ccccc1NC(=S)N1CCN(c2nc(-c3ccc(F)cc3)cs2)CC1	0	0	0	0	0	-
CS(=O)Cc1cc(Sc2ccccc2)nc(-c2ccncc2)n1 (centres undefined)	0	0	0	0	0	-
Cc1onc(-c2c(F)cccc2Cl)c1C(=O)OCC(=O)NC1CC1	0	0	0	0	0	-
NC(=O)/C=C/C(=O)Nc1ccc(Cl)cc1	0	0	0	-3.7	0	0
O=C(c1ccc(F)cc1)N1CCN(C(=O)c2ccc([N+](=O)[O-])cc2)CC1	0	0	0	0	0	-
Cc1nn(CCCC(=O)Nc2c(F)cc(F)cc2Br)c(C)c1[N+](=O)[O-]	0	0	0	0	0	-
CCCNC(=O)c1ccc2snnc2c1	0	0	0	0	0	-
Cc1cccc(C(=O)OCC(=O)NCCCc2ccccc2)c1	0	0	0	0	0	-
Cc1sc(NC(=O)CCl)c(C(=O)c2ccccc2)c1C	0	0	0	-3.7	0	+
O=C(/C=C/c1ccccc1)/C=C/c1ccccc1	0	0	0	-7	0	+
CCCNC(=O)c1nnsc1S(=O)c1ccc(Cl)cc1 (centres undefined)	0	0	0	-4.8	0	+
COC(C/C=C/C(=O)COCc1ccccc1)OC	-	0	0	-5.7	-	+
CCOC(=O)c1cc(-c2ccc(/C=C3/C(=O)NC(=O)C(C#N)=C3C)o2)ccc1Cl	0	-	-	-3.6	0	+
C/C(CCc1oc2c(Br)cc(Br)cc2c1-c1ccc(C)o1)=N\O	0	0	-	-4.1	0	0
CC(C)CCn1c(=O)c2ccccc2n2c(CCl)nnc12	0	0	0	-4.5	0	+
COc1ccc(S(=O)(=O)NNC(=O)c2ccc(-n3c(C)ccc3C)cc2)cc1	-	0	0	0	-	-
COc1cc(N2CCCC2)c(OC)cc1/C=C1/NC(=S)NC1=O	+	0	-	0	0	0
O=C(/C(=C/c1ccc(Cl)cc1)c1nc2ccccc2[nH]1)c1cccs1	+	0	?	-4.5	28	+
Cc1ccc(-n2ncc3c(=O)n(CC(=O)N4CCN(c5ccccc5)CC4)cnc32)cc1C	0	0	0	0	0	-
CCN1C/C(=C/c2cccc([N+](=O)[O-])c2)C(=O)/C(=C/c2cccc([N+](=O)[O-])c2)C1	0	0	0	-4	42	+
CCN(CC)c1ccc(/C=N/NC(=O)c2cc(C)nc3ccccc23)cc1	-	0	-	0	-	-
COc1ccc(C(=O)/C=C/C(=O)N(CC(=O)NC2CCCCC2)Cc2ccc(F)cc2)c(O)c1	0	0	?	-4.5	0	+
SMILES	Autophagy HCS	b-catenin transl	Ins promoter up	Dynein cargo inh	MT stabilizer	Dynein inh conf
Cc1cc(NC(=O)CCCS(=O)(=O)c2nc(-c3cccs3)cc(C(F)(F)F)n2)no1	0	0	0	-4.8	0	?
Cc1ccc(Nc2cnn(C34CC5CC(CC(CC(=O)O)(C5)C3)C4)c(=O)c2Cl)c(Cl)c1	0	0	0	0	0	-
O=C(CSc1nnc(-c2ccco2)c(-c2ccco2)n1)Nc1ccccc1	0	0	0	0	0	-
COc1ccc(C(C[N+](=O)[O-])c2c(-c3ccccc3)cc3ccccn23)cc1OC (centres undefined)	0	0	0	0	0	-
CC(C)c1ccc(C(=O)N2CCN(c3cnn(C)c(=O)c3Cl)CC2)cc1	0	0	0	0	0	-
Cc1ccc(CN=Cc2[nH]c3ccc(Br)c(Cl)c3c2O)cc1	+	0	-	0	0	+
COc1ccc(Nc2nc(-c3cccc([N+](=O)[O-])c3)nc3ccccc23)c(OC)c1	0	0	0	0	0	-
O=C(NCc1cccnc1)/C(=C/c1ccc(-c2cccc(Cl)c2)o1)S(=O)(=O)c1ccccc1	0	55	0	-3.9	26	+
O=C(COC(=O)c1cc(-c2ccc(F)cc2)nc2ccccc12)NCC1CCCO1 (centres undefined)	0	0	0	0	0	-
O=C(NCc1cccnc1)/C(=C\c1ccc(-c2cccc(Cl)c2)o1)S(=O)(=O)c1ccccc1	0	0	0	-4.3	52	+
COc1cc(/C=N/NC(N)=S)cc(Br)c1OCc1ccccc1F	0	0	0	0	0	-
CCn1c(CC(=O)Nc2ccccc2)nnc1SCc1nc2ccccc2c(=O)[nH]1	-	0	0	0	-	-
COc1ccc(/C=C2\N=C(c3ccccc3)N(c3ccc(C(=O)O)cc3)C2=O)cc1OC	-	0	0	0	-	-
CCCNC(=O)c1nnsc1S(=O)(=O)c1ccc(Cl)cc1	0	0	0	-4.2	0	+
CCc1cc(C(=O)Cc2nc3ccccc3s2)c(O)cc1OCC(=O)O	-	0	0	0	-	-
Cc1cc(NC(=O)/C(C#N)=C/c2ccc(-c3cccc(C(F)(F)F)c3)o2)n(-c2ccccc2)n1	0	0	0	0	0	-
CCCCCn1c(=O)c2ccccc2n2c(CCl)nnc12	0	0	0	-6.5	0	+
CCCN1CC=C2C(C#N)=C(N)C(C#N)(C#N)C(c3cccc(OC)c3OC)C2C1 (centres undefined)	?	0	-	0	0	-
COc1ccc(-c2cccc([C@H]3[C@@H]4C=CCC[C@@]4(C)C(=O)N3Cc3ccccc3)c2)cc1	-	0	-	-3.6	-	+
COc1ccc(C(=O)/C=C/C(=O)N(CC(=O)NCCC(C)C)Cc2cccs2)c(O)c1	0	0	0	-6.1	0	+
COCC(=O)Nc1c(C(=O)Nc2ccccc2OC)oc2ccccc12	0	0	0	0	0	-
O=C(/C=C/c1cccc([N+](=O)[O-])c1)n1cnc2ccccc21	0	0	0	-5.1	0	+
Cc1nc([N+](=O)[O-])c(Br)n1CC(=O)c1ccc2ccccc2c1	0	-	0	-4.3	0	+
CCOC(=O)C(=Cc1c[nH]c2ccc(S(=O)(=O)N(C)C)cc12)C(=O)OCC	-	0	0	-4.7	-	+
Cc1ccc2c(c1)C=CC(C)N2C(=O)c1ccccc1 (centres undefined)	0	0	0	0	0	-
Cc1noc(C)c1S(=O)(=O)N1CCC(C(=O)N2CCN(c3ccc(F)cc3)CC2)CC1	0	0	0	0	0	-
Cc1ccc2nc(SCC(=O)Nc3ccc(C(N)=O)cc3)[nH]c2c1	0	0	0	-6.7	0	0
COc1ccc(CS(=O)(=O)/C(Cl)=C(/Cl)C(=O)Nc2ccc(OC)nc2)cc1	0	-	0	0	0	+
Cc1cc2c(cc1C)NC(CC(=O)NCc1ccccc1)C(=O)N2 (centres undefined)	0	0	-	0	0	0
